Measured values reported in ChEMBL document CHEMBL1146104, “Synthesis and transdermal penetration-enhancing activity of carbonic and carbamic acid esters--comparison with transkarbam 12” (Bioorg Med Chem Lett, 2006).

How the values were obtained:
Type in all cases: ADME, organism-based
Details in all cases: pig
Sus scrofa [1] = species on record: Sus scrofa; test: Enhancement of theophylline transdermal penetration through porcine ear skin using Franz diffusion cell in propylene glycol/water medium relative to control
How it was run: (§1)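 Theophylline permeation from donor samples with and without enhancer (control lacks enhancer); acceptor-phase theophylline quantified by HPLC. Cumulative amounts (μg/cm2) plotted against time to derive flux (μg/cm2/h). Value is the enhancement ratio: flux with enhancer divided by flux of control. Significance p < 0.05 versus control.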

Sus scrofa [2] = species on record: Sus scrofa; test: Enhancement of theophylline transdermal penetration through porcine ear skin using Franz diffusion cell in isopropylmyristate medium relative to control; how it was run: as §1
Sus scrofa [3] = species on record: Sus scrofa; test: Enhancement of theophylline transdermal penetration through porcine ear skin using Franz diffusion cell in water medium relative to control; how it was run: as §1

**Q.** Which results are given for `CCCCCCCCCCCCOC(=O)CCCCCNC(=O)OCCCCCC(=O)OCCCCCCCCCCCC`?
**A.** Ratio (Sus scrofa [1]): 2.63; Ratio (Sus scrofa [2]): 1.29; Ratio (Sus scrofa [3]): 2.27

**Q.** Which results are given for `CCCCCCCCCCCCNC(=O)CCCCCOC(=O)OCCCCCC(=O)NCCCCCCCCCCCC`?
**A.** Ratio (Sus scrofa [1]): 3.29; Ratio (Sus scrofa [2]): 1.23; Ratio (Sus scrofa [3]): 0.91

**Q.** Which Ratio (Sus scrofa [1]) does the source give for `CCCCCCCCCCNC(=O)CCCCCOC(=O)OCC` here?
**A.** 1.36

**Q.** And the Ratio (Sus scrofa [2])?
**A.** 1.75

**Q.** And the Ratio (Sus scrofa [3])?
**A.** 3.37

**Q.** What does the source list for `CCCCCCCCCCCCOC(=O)CCCCCOC(=O)OCCCCCC(=O)OCCCCCCCCCCCC`?
**A.** Ratio (Sus scrofa [1]): 3.7; Ratio (Sus scrofa [2]): 1.39; Ratio (Sus scrofa [3]): 1.76

**Q.** Which results are given for `CCCCCCCCCCCCNC(=O)CCC(C)OC(=O)OCCCCCCCCCCCC` (configuration not stated)?
**A.** Ratio (Sus scrofa [1]): 1.11; Ratio (Sus scrofa [2]): 1.15; Ratio (Sus scrofa [3]): 1.7

**Q.** What does the source list for `CCCCCCCCCCCCOC(=O)CCCCCOC(=O)OCC`?
**A.** Ratio (Sus scrofa [1]): 2.13; Ratio (Sus scrofa [2]): 1.07; Ratio (Sus scrofa [3]): 2.4

**Q.** What does the source list for `CCCCCCCCCCCCNC(=O)CCC(C)OC(=O)OCC` (configuration not stated)?
**A.** Ratio (Sus scrofa [1]): 1.45; Ratio (Sus scrofa [2]): 1.77; Ratio (Sus scrofa [3]): 1.48

**Q.** What does the source list for `CCCCCCCCCCCCOC(=O)CCCCCOC(=O)OCCCCCCCCCCCC`?
**A.** Ratio (Sus scrofa [1]): 1.13; Ratio (Sus scrofa [2]): 1.29; Ratio (Sus scrofa [3]): 2.49

**Q.** How did the Ratio (Sus scrofa [1]) turn out when `CCCCCCCCCCCCOC(=O)CCCCCCOC(=O)NCCCCCC(=O)OCCCCCCCCCCCC` was run?
**A.** 1.02

**Q.** And the Ratio (Sus scrofa [2])?
**A.** 1.07

**Q.** What about the Ratio (Sus scrofa [3]) of the same molecule?
**A.** 1.22

**Q.** How did the Ratio (Sus scrofa [1]) turn out when `CCCCCCCCCCCCOC(=O)OCCCCCC(=O)NCCCCCCCCCC` was run?
**A.** 2.66

**Q.** And the Ratio (Sus scrofa [2])?
**A.** 1.48

**Q.** And the Ratio (Sus scrofa [3])?
**A.** 1.13

**Q.** Which Ratio (Sus scrofa [1]) does the source give for `CCCCCCCCCCCCOC(=O)CCCCCNC(=O)OCCCCCCCCCCCC` here?
**A.** 0.47

**Q.** And the Ratio (Sus scrofa [2])?
**A.** 0.57

**Q.** What about the Ratio (Sus scrofa [3]) of the same molecule?
**A.** 0.77

**Q.** For `CCCCCCCCCCCCOC(=O)CCCCCNC(=O)OCC`, which Ratio (Sus scrofa [1]) is on record?
**A.** 1.52

**Q.** What about the Ratio (Sus scrofa [2]) of the same molecule?
**A.** 1.01

**Q.** And the Ratio (Sus scrofa [3])?
**A.** 1.83

**Q.** What does the source list for `CCCCCCCCCCCCOC(=O)CCCCCCOC(=O)OCCCCCC(=O)OCCCCCCCCCCCC`?
**A.** Ratio (Sus scrofa [1]): 1.24; Ratio (Sus scrofa [2]): 1.49; Ratio (Sus scrofa [3]): 0.8

**Q.** Which results are given for `CCCCCCCCCCCCOC(=O)CCCCCN.CCCCCCCCCCCCOC(=O)CCCCCNC(=O)O` [TRANSKARBAM 12]?
**A.** Ratio (Sus scrofa [1]): 22.8; Ratio (Sus scrofa [2]): 6.56; Ratio (Sus scrofa [3]): 1.9
